Tests used:
[1] = tested on: MS2 coat protein; experiment: apparent Kd, MS2 coat protein; higher = weaker binding; RNA-MaP array; tryptophan 2.4 mM where present
Procedure, shortened: (§1)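 On Illumina sequencing-chip clusters, designs were transcribed by stalled E. coli RNA polymerase and titrated with SNAP-549-labelled MS2 coat protein (0.7 or 1.5 nM, doubling to 3 µM), without and then with constant ligand, in 100 mM Tris-HCl pH 7.5, 80 mM KCl, 4 mM MgCl2, BSA, DTT, yeast tRNA and Tween-20. Apparent Kd is the median of filtered per-cluster curve fits to green signal normalised to red-channel RNA signal and control-cluster median Fmax.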

[2] = tested on: MS2 coat protein; experiment: apparent Kd, MS2 coat protein; higher = weaker binding; RNA-MaP array; theophylline 2 mM where present
Procedure, shortened: as §1

[3] = designed as: ON switch for tryptophan, no ligand
[4] = ligand present: tryptophan, designed as: ON switch for tryptophan
[5] = designed as: OFF switch for tryptophan, no ligand
[6] = ligand present: tryptophan, designed as: OFF switch for tryptophan

Sequence	apparent Kd [1, 3]	apparent Kd [1, 4]	apparent Kd [1, 5]	apparent Kd [1, 6]	other results
AUAUAUACAUGAGGAUCACCCAUGUUAUUUCGAGGACCGGUACGGCCGCCACUCGAUAGAGUAGAAGUAAAUUUUGUUACAUGUA	11.1 nM	11.4 nM	–	–	–
AACAGUUGGUCGGCCGCCACUACAUGAGGAUCACCCAUGUAGCGCGUUCUGCUCCAGGGCUCAUCUAGGACCGGGACACGAGUGU	–	–	15.1 nM	16 nM	–
UGUGGGCGCACGGCCGCCACUGUCUUCAUCUGUUUGUCUACAUGAGGAUCACCCAUGUUGGUUUACAGGACCGGGUGCAUCUAUG	45.2 nM	30.1 nM	–	–	–
AUAACAUGAGGAUCACCCAUGUAUUGGUUACGAGGACCGGUACGGCCGCCACUCGUAUUUUGGUGGUAUUUUGUAUAUAUGAUAA	26.8 nM	26.3 nM	–	–	–
UGUGCAUGAGUUGUAAAAGCUCAUGGGCAUCGAGGACCGGUACGGCCGCCACUCGGCUGUACAUGAGGAUCACCCAUGUCAGGGU	302 nM	567 nM	–	–	–
UCAUAAGUACCGGUCCUCAGAUCCUCAUGACGAGGACCGGUACGGCCGCCACUCGAAACAUGAGGAUCACCCAUGUAAUAAUACU	–	–	24.1 nM	23.6 nM	–
AAUAAACAUGAGGAUCACCCAUGUAGGGUGCGAGGACCGGUACGGCCGCCACUCGGGUGAAAACAUGAGGAUCACCCAUGUUAAA	–	–	198 nM	420 nM	–
UAAUGCAGGUCGGCCGCCACUACACACAUGAGGAUCACCCAUGUAGUUACUGGGUGAAGUGGCAGUAGGACCGGGACCUGCAUAA	419 nM	516 nM	–	–	–
AUAACAUGAGGAUCACCCAUGUAUUGGUAACGAGGACCGGUACGGCCGCCACUCGAAUUUUGGUGGUAUAAUAUAUAUAUGAUUA	21 nM	20.6 nM	–	–	–
AACGGUCGUACCGGAAUGAUCCUCAUGUAACGAGGACCGGUACGGCCGCCACUCGAUAACAUGAGGAUCACCCAUGUAAUAAUAA	–	–	12.9 nM	11 nM	–
UAUAGUACCAGACAUGAGGAUCACCCAUGUCGAGGACCGGUACGGCCGCCACUCGGCAGUUUGCGUCCUCAGGUACUCCGGGUCA	–	–	13.9 nM	16.6 nM	–
CCUAUGCAGUCGGCCGCCACUGAACAUGAGGAUCACCCAUGUUAUUAUAAAUAUGGUCCUAAAAUCAGGACCGGGACUGUAUAGG	–	–	68 nM	228 nM	–
AAUGUAUGGCACAUGAGGAUCACCCAUGUGCGAGGACCGGUACGGCCGCCACUCGGUCGGUGGUUAAUGAAGCUAUACAUUAAUG	–	–	40 nM	57.7 nM	–
AGUUUAGACACGGCCGCCACUCGUGACAGAUUUCGCAGUGGUCAACAUGAGGAUCACCCAUGUCUGAGGACCGGGUGUUGAGUUU	–	–	44.1 nM	259 nM	–
GGAUUAGAGGCGGCCGCCACUGGAACAUGAGGAUCACCCAUGUAGUGCAUGUAAUUAACCUCGAUCAGGACCGGGCCGAUAGUCA	–	–	59.9 nM	103 nM	–
GGUUACUCUACGGCCGCCACUGUAAUGUAAAGAUACCUGUACAUGACAUGAGGAUCACCCAUGUACAGGACCGGGUAGUGUAACC	237 nM	48.1 nM	–	–	–
CUACAUUUGUAGAAACCGGUCAACAAUAAUCGAGGACCGGUACGGCCGCCACUCGUAUAAUUUUAUACAUGAGGAUCACCCAUGU	13.5 nM	13.4 nM	–	–	–
ACCUGCGUUUGAUAAAAUCAGACGCAGGUUCGAGGACCGGUACGGCCGCCACUCGGACAUGAGGAUCACCCAUGUUUGACAUGGG	–	–	109 nM	256 nM	–
AUAUAUACAUGAGGAUCACCCAUGUUAUUUCGAGGACCGGUACGGCCGCCACUCGAUAGAGUAGAAGUAAAUUUUGAUUCAUGUA	20.6 nM	18.1 nM	–	–	–
GGGCGCGUGGACUGGCGUGCUCCGCUCCGUCGAGGACCGGUACGGCCGCCACUCGACAUGAGGAUCACCCAUGUGUGAGCUCGCG	–	–	152 nM	474 nM	–
GGUAUGUAUUCGGAAACGAAUGCAUACCAACGAGGACCGGUACGGCCGCCACUCGCCGUCCUCAAACAUGAGGAUCACCCAUGUA	–	–	25.9 nM	68.5 nM	–
GGUACAUGAGGAUCACCCAUGUAUUAGUGCCGAGGACCGGUACGGCCGCCACUCGCUUCACAUGAGGAUCACCCAUGUGUCACAG	32 nM	40.8 nM	–	–	–
ACAGGUACGCCUAUUAAAAUAAAACACCUACGAGGACCGGUACGGCCGCCACUCGGGUGACAUGAGGAUCACCCAUGUGGCUAAA	394 nM	155 nM	–	–	–

Sequence	apparent Kd [1, 3]	apparent Kd [1, 4]	apparent Kd [1, 5]	apparent Kd [1, 6]	other results
CAAAUAAGAACAAACAAAUAACGGUUUUCGCGAGGACCGGUACGGCCGCCACUCGUGUGAAAUAACACAUGAGGAUCACCCAUGU	36.1 nM	20.6 nM	–	–	–
GUAUAUUGAAAACAAUAUACAGUGGGUGAACGAGGACCGGUACGGCCGCCACUCGGACAUGAGGAUCACCCAUGUCCAUGUGAAA	–	–	17 nM	35.2 nM	–
UCGUUUGAGGCGGCCGCCACUGGUCUCAUGGUCAACAUGAGGAUCACCCAUGUAUCUUUGCUAAGCAGGACCGGGCCUCGAGCGA	–	–	66.7 nM	36.8 nM	–
UACUUGCUGACGGCCGCCACUAGAACAUGAGGAUCACCCAUGUAUCUAGUGGCAAUCCUCAUGACUAGGACCGGGUCAGCAAGAU	–	–	9.71 nM	9.56 nM	–
AGCGUUCGGUUUAUGCCGGACAAUGGGUGACGAGGACCGGUACGGCCGCCACUCGGGCGCCCGGUUACAUGAGGAUCACCCAUGU	258 nM	30.1 nM	–	–	–
AAUUAUCAGUCGGCCGCCACUGACACAUGAGGAUCACCCAUGUAACUUGGGUUAAAUUUACUGAACAGGACCGGGACAAAGGCUA	–	–	179 nM	236 nM	–
GCAACGCUGUCGGCCGCCACUUUUACAUUGGCCGUGCUGUCUCUACAUGAGGAUCACCCAUGUGGAAGGACCGGGACAGCACACU	–	–	29 nM	64 nM	–
CACGAAAGAUCGGCCGCCACUCAUGUAGCUUACAUGAGGAUCACCCAUGUAUUUUCUUUCUUUUAGAGGACCGGGAUCGAGCGUG	37.4 nM	19.2 nM	–	–	–
CUACAUUUGUAGAAACCGGUCACCAUUACUCGAGGACCGGUACGGCCGCCACUCGUGUCAUGUGAUACAUGAGGAUCACCCAUGU	22 nM	23.1 nM	–	–	–
CACGAAAGAUCGGCCGCCACUAAUCUAUGUGUACUAGCACAUGAGGAUCACCCAUGUUCUUGCGUUAGGACCGGGAUUGAGCGUG	–	–	22.2 nM	18.8 nM	–
AGUCUGGACUCGGCCGCCACUCGUGAUGCUUUGGCACAUGAGGAUCACCCAUGUGGUCGGCCUUAGAGGACCGGGAGUACCAGUC	56.1 nM	13.7 nM	–	–	–
AUUCAUGGAAACAUGAGAUAUCCUACCGGUCGAGGACCGGUACGGCCGCCACUCGGUUGGUGGCACAUGAGGAUCACCCAUGUUA	291 nM	265 nM	–	–	–
AUGCAUAGCACGGCCGCCACUCAAAUUAAACAUGAGGAUCACCCAUGUAACAUGGAUAAAAUAAAGAGGACCGGGUGAAAUGCAA	28.3 nM	18.9 nM	–	–	–
GGCAAGCGAGACAUGAGGAUCACCCAUGUUCGAGGACCGGUACGGCCGCCACUCGGUGGACUCAUGGUAAAGCCGGUGAGCCAAA	34.6 nM	74.3 nM	–	–	–
AUUGUGAAGUCGGCCGCCACUGCAUAGUUUAACCACAUGUAACAUGAGGAUCACCCAUGUAAUGACAGGACCGGGACAAUAGUAA	28 nM	21.1 nM	–	–	–
CGAUAUAAGACGGCCGCCACUAUUAUGUAACAAAAUAAACAUGAGGAUCACCCAUGUACAUGGGAUAGGACCGGGUCCAAUAACG	112 nM	58.2 nM	–	–	–
UUAUAAGUACCGGUCCUCAGAUCCUCAUGACGAGGACCGGUACGGCCGCCACUCGAAACAUGAGGAUCACCCAUGUAAUAAUAUC	–	–	23.8 nM	24.7 nM	–
CUAUGCAGGUCGGCCGCCACUACACACAUGAGGAUCACCCAUGUAGUUACUGGGUGAAGUGGCAGUAGGACCGGGACCUGCAUAU	257 nM	360 nM	–	–	–
AUGACUAACAAAGAAGAUAAAAUGGGUGAACGAGGACCGGUACGGCCGCCACUCGGACAUGAGGAUCACCCAUGUCCAUGUGCAA	–	–	22.3 nM	28.7 nM	–
GGUACAUGAGGAUCACCCAUGUAUUAGUGCCGAGGACCGGUACGGCCGCCACUCGCUUCACAUGAGGAUCACCCAUGUGUCACUG	29.8 nM	39.8 nM	–	–	–
CUCUGGUGCUGAGUGAGUGUCGUGACUGAUACCAGAUGCCUUUACAUCCCUUGGCAGCAGUACAUGAGGAUCACCCAUGUAUUCC	–	–	–	–	apparent Kd ([2]; designed as: OFF switch for theophylline, no ligand): 22.1 nM; apparent Kd ([2]; ligand present: theophylline, designed as: OFF switch for theophylline): 182 nM
UGUAUGUGAUUUGAUACCAGUCCAACUGGUAAAACAUGAGGAUCACCCAUGUAAAAUUGGGACCCUUGGCAGCAAAUCGCAUACU	–	–	–	–	apparent Kd ([2]; designed as: ON switch for theophylline, no ligand): 355 nM; apparent Kd ([2]; ligand present: theophylline, designed as: ON switch for theophylline): 30.1 nM
